Structures are written as SMILES. Values joined by “and” are separate entries in the source; they are usually repeats but may differ in a detail not shown here. Equal entries are not always repeated.

The target of assay [1] is T1, SULT1A1 (Homo sapiens, UniProt P50225). In words: Equilibrium binding of TAM and 1-HP to SULT1A1 forms E, E·PAP, E·. Summed up: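 Acceptor titrated into SULT1A1 (0.05–10 μM dimer) with PAP 0–500 μM, MgCl2 5.0 mM, NaPO4 (25 or 50 mM), pH 7.2, 25 ± 2 °C. Intrinsic fluorescence read at λex 290 nm, λem 345 nm. Free enzyme had no PAP; 0.50 mM PAP saturates both sites; singly bound form used 9.0 μM dimer with 9.0 μM PAP. Biphasic phases fitted separately. Triplicates averaged; least-squares single-site fit.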
T1 sequence (P50225 whole entry): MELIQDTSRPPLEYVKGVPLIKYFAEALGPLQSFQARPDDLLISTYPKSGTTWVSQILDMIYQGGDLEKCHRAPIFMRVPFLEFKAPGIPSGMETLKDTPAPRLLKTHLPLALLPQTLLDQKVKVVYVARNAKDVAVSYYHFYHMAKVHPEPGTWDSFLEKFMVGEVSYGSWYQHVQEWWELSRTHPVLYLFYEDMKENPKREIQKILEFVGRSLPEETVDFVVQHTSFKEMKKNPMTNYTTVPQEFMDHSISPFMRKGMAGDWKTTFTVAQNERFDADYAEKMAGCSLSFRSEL

Assay [2] concerns the target T1, SULT1A1. In words: Initial rate of 1-HP sulfonation by SULT1A1. In kind it is biochemical. A digest of the protocol: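 Recombinant SULT1A1 at 1.0 nM dimer with MgCl2 5.0 mM and NaPO4 50 mM, pH 7.2, 25 ± 2 °C. Reactions started with PAPS: 2.0 μM saturates both sites, 0.30 μM only the first. Acceptor 8.0–200 nM. Product fluorescence read at λex 320 nm, λem 380 nm. […]. Duplicates; weighted least-squares fit in double-reciprocal form.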

The target in assay [3] is T1, SULT1A1. In words: Equilibrium binding of PAPS to SULT1A1. The conditions noted are these: for Kd: pH 7.2, 25 °C. Summed up:
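Human SULT1A1, codon-optimised, expressed in E. coli BL21(DE3) with a His/GST/MBP tag, then tag-cleaved. PAPS titrated into enzyme with MgCl2 5.0 mM and NaPO4 50 mM, pH 7.2, 25 ± 2 °C. Intrinsic fluorescence read at λex 290–295 nm, λem 345 nm. Dimer 0.05 μM for high-affinity Kd; 3.0 μM for first-site stoichiometry and low-affinity phase; 475 μM for full-site, at λex 297 nm. Triplicates averaged; single-site-per-dimer fit.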

Assay [4] concerns the target T1, SULT1A1. To be noted: PAP bound to SULT1A1, in favor of pore closure; cited from earlier work.
Assay [5] concerns the target T1, SULT1A1. Nature of the assay: Pre-steady-state PAPS binding. To be noted: for Kd: read-out: koff/kon. A digest of the protocol: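 Stopped-flow, excitation 290 nm, emission above 330 nm. Enzyme solution (MgCl2 5.0 mM, NaPO4, pH 7.2, 25 ± 2 °C) mixed 1:1 with PAPS solution. High-affinity site: 30 nM dimer. Low-affinity site: 2.0 μM dimer pre-equilibrated with PAPS, then mixed with higher PAPS. Pseudo-first-order; three curves per concentration (each 8–10 shots) at four PAPS levels. Single-exponential kobs; kon from slope, koff from intercept.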

Assay [6] has as its target T1, SULT1A1. In words: Initial rate kinetics of TAM sulfation. In kind it is biochemical.
Where [7] appears, read: acceptor binding to E (no nucleotide), pH 7.2, 25 °C.
The mark [8] stands for this setting: acceptor binding to E·(PAP)2 (TAM: PAP 0.50 mM; 1-HP: PAP 2.0 µM).
Where [9] appears, read: 1-HP as substrate, E·PAP form, [PAPS] 0.30 μM.
Where [10] appears, read: high-affinity PAPS binding site, pH 7.2, 25 °C.
The mark [11] stands for this setting: low-affinity PAPS binding site, dimer pre-equilibrated with PAPS.

On to `Oc1ccc2ccc3cccc4ccc1c2c34` [1-HP, 1-hydroxypyrene], for which the Kd at SULT1A1 [1] (setting [7]) was 8000 nM. This molecule also came in with a Kd on SULT1A1 [1] (setting [8]) of 25 nM. Besides, the kcat on SULT1A1 [2] (1-HP as substrate, E·(PAP)2 form, [PAPS] 2.0 μM) is 1000 (60) s^–1. Besides, at SULT1A1 [2] (setting [9]), the Km was 0.041 µM and the kcat was 130 (20) s^–1. Also, on SULT1A1 [2] (1-HP sulfonation), the “effect of PAPS occupancy on Km” value was “not affected by PAPS occupancy”; the “increase in kcat, doubly vs singly occupied enzyme” value is listed as approximately 8 fold; the “increase in turnover of each subunit, doubly vs singly occupied enzyme” value was found to be 4 times.
For `Nc1ncnc2c1ncn2[C@@H]1O[C@H](COP(=O)(O)O)[C@@H](O)[C@H]1O` [AMP, Adenosine monophosphate], the “binding to SULT1A1” value at SULT1A1 [3] (used in control titrations for inner-filter correction) is given as “does not bind SULT1A1”.
Consider `Nc1ncnc2c1ncn2[C@@H]1O[C@H](COP(=O)(O)O)[C@@H](OP(=O)(O)O)[C@H]1O` [PAP, 3′,5′-diphosphoadenosine], for which the “isomerization equilibrium constant, Kiso” value on SULT1A1 [4] is given as 26.
With `Nc1ncnc2c1ncn2[C@@H]1O[C@H](COP(=O)(O)OS(=O)(=O)O)[C@@H](OP(=O)(O)O)[C@H]1O` [PAPS, 3′-phosphoadenosine 5′-phosphosulfate], at SULT1A1 [5] (corrected for two subunits able to bind the first ligand), the “kon for the first site, aggregate value halved” value was 1.0 μM^–1 s^–1. The results for the koff on SULT1A1 [5] (setting [10]) and on SULT1A1 [5] (setting [11]) were 0.70 (0.05) s^–1 and 29 (1) s^–1, respectively. For the same molecule, the kon at SULT1A1 [5] (setting [10]) is on record as 2.0 (0.1) μM^–1 s^–1; on SULT1A1 [5] (setting [11]), 0.96 (0.01) μM^–1 s^–1. Further, the Kd at SULT1A1 [5] (high-affinity PAPS binding site) was found to be 370 nM; on SULT1A1 [5] (low-affinity PAPS binding site), 30000 nM; at SULT1A1 [3] (high-affinity PAPS binding site, SULT1A1 0.05 μM dimer), 370 nM; at SULT1A1 [3] (low-affinity PAPS binding site, SULT1A1 3.0 μM dimer), 30000 nM. Moreover, the “PAPS binding stoichiometry at the high-affinity site” value on SULT1A1 [3] (SULT1A1 3.0 μM dimer (16Kd)) was 1.1 ± 0.2 PAPS molecules per dimer and 1.1 ± 0.1 PAPS molecules per dimer. For the same molecule, the “difference in affinities (Kd) of the two PAPS binding sites” value on SULT1A1 [3] (low- vs high-affinity site) turned out to be 81 fold.
With `CC/C(=C(\c1ccc(O)cc1)c1ccc(OCCN(C)C)cc1)c1ccccc1` [TAM, 4-hydroxytamoxifen], the Kd on SULT1A1 [1] (setting [7]) was 670 nM; at SULT1A1 [1] (setting [8]) it was 680 nM and 650 nM. At SULT1A1 [1] (SULT1A1 10 μM dimer, PAP 0 or 0.50 mM), the “stoichiometry of binding to E and E·(PAP)2” value is listed as 2.0 ± 0.1 TAM bound per SULT1A1 dimer. For the same molecule, on SULT1A1 [6], the “ratio of Km for the singly and doubly occupied enzyme” value was determined as 23.

(Values after PMC4230322 (Biochemistry, 2014).)
